Assay results reported in ChEMBL document CHEMBL4428088, “Synthesis and evaluation of 6-pyrazoylamido-3N-substituted azabicyclo[3,1,0]hexane derivatives as T-type calcium channel inhibitors for treatment of neuropathic pain” (Bioorg Med Chem, 2016).
Activity calls are given as the source filed them. The calls are words filed in the database; no cut-off is given here.

Tests used:
Rattus norvegicus [1] = assay: Antiallodynic activity in rat model of spinal nerve ligation-induced neuropathic pain assessed as […] for paw withdrawal at 100 mg/kg, po administered on day 14 after ligation surgery and measured 3 to 5 hrs post dose by Von Frey filaments based method; format: functional, organism-based
How it was run: (§1)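 Spinal nerve ligation rats were dosed orally at 100 mg/kg 14 days after surgery, with gabapentin 100 mg/kg as reference (n = 5 test, n = 4 gabapentin). Mechanical and cold allodynia were tested 1, 3 and 5 h post dose. Significance versus pre-dose value by paired t-test.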

Rattus norvegicus [2] = assay: Antiallodynic activity in rat model of spinal nerve ligation-induced neuropathic pain assessed as reduction in cold allodynia by measuring paw withdrawal in response to acetone application at 100 mg/kg, po administered on day 14 after ligation surgery measured 1 to 5 hrs post dose relative to gabapentin; format: functional; how it was run: as §1
CYP2C9 = CYP2C9 (Homo sapiens, UniProt P11712); assay: Inhibition of human CYP2C9 expressed in baculosomes assessed as remaining activity using fluorogenic substrate after 15 mins in presence of NADPH by fluorescence assay; format: ADME; design: concentration or dose not given beside the values; conditions: recombinant human CYP2C9 in baculosomes, probe fluorogenic substrate, read-out: Activity
How it was run: (§2)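 Vivid CYP450 fluorescence assay for CYP2D6, 2C9, 2C19 and 3A4. Compound was preincubated with baculosome Master Pre-Mix and regeneration system for 15 min at 37 °C. The reaction was started with Vivid substrate plus NADPH and read on a fluorescence plate reader. Values are % remaining activity, in triplicate.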

CYP2C19 = CYP2C19 (Homo sapiens, UniProt P33261); assay: Inhibition of human CYP2C19 expressed in baculosomes assessed as remaining activity using fluorogenic substrate after 15 mins in presence of NADPH by fluorescence assay; format: ADME; design: concentration or dose not given beside the values; conditions: recombinant human CYP2C19 in baculosomes, probe fluorogenic substrate, read-out: Activity; how it was run: as §2
CYP2D6 = CYP2D6 (Homo sapiens, UniProt P10635); assay: Inhibition of human CYP2D6 expressed in baculosomes assessed as remaining activity using fluorogenic substrate after 15 mins in presence of NADPH by fluorescence assay; format: ADME; design: concentration or dose not given beside the values; conditions: recombinant human CYP2D6 in baculosomes, probe fluorogenic substrate, read-out: Activity; how it was run: as §2
[3] = target: Voltage-gated inwardly rectifying potassium channel KCNH2 (Homo sapiens, UniProt Q12809); assay: Inhibition of human ERG expressed in CHO-K1 cells by whole cell patch clamp method; format: cell-based
CYP3A4 = CYP3A4 (Homo sapiens, UniProt P08684); assay: Inhibition of human CYP3A4 expressed in baculosomes assessed as remaining activity using fluorogenic substrate after 15 mins in presence of NADPH by fluorescence assay; format: ADME; design: concentration or dose not given beside the values; conditions: recombinant human CYP3A4 in baculosomes, probe fluorogenic substrate, read-out: Activity; how it was run: as §2
[4] = target: T1, Voltage-dependent T-type calcium channel subunit alpha-1H (Homo sapiens, UniProt O95180); assay: Inhibition of T-type alpha1H channel (unknown origin) expressed in HEK293 cells after 3 mins by patch clamp assay; format: cell-based
[5] = target: T2, Voltage-dependent T-type calcium channel subunit alpha-1G (Homo sapiens, UniProt O43497); assay: Inhibition of T-type alpha1G channel (unknown origin) by whole cell patch clamp method
How it was run: (§3)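 Whole-cell patch clamp recording. T-type α1G and α1H IC50 values (±SD) were taken from dose-response curves.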

[6] = target: T1, Voltage-dependent T-type calcium channel subunit alpha-1H; assay: Inhibition of T-type alpha1H channel (unknown origin) expressed in HEK293 cells at 10 uM by fluorescence-based HTS assay; format: cell-based
How it was run: (§4)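 FDSS6000 fluorescence-based HTS assay in HEK293 cells expressing Cav3.1 (α1G) or Cav3.2 (α1H), read as % inhibition.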

[7] = target: T2, Voltage-dependent T-type calcium channel subunit alpha-1G; assay: Inhibition of T-type alpha1G channel (unknown origin) expressed in HEK293 cells at 10 uM by fluorescence-based HTS assay; format: cell-based; how it was run: as §4
[8] = target: Voltage-dependent N-type calcium channel subunit alpha-1B (Homo sapiens) (UniProt Q00975); assay: Inhibition of N-type calcium channel (unknown origin) at 10 uM by whole cell patch clamp method
[9] = Metabolic stability in human liver microsomes assessed as parent compound remaining after 30 mins in presence of NADPH by LC-MS/MS analysis; format: ADME, Microsome; conditions: read-out: Stability
How it was run: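 Pooled human liver microsomes were incubated at 37 °C with compound in potassium phosphate buffer and 1.2 mM NADPH for 30 min. The reaction was stopped with cold acetonitrile containing internal standard, centrifuged, and the supernatant analysed by LC-MS/MS.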

[10] = target: T1, Voltage-dependent T-type calcium channel subunit alpha-1H; assay: Inhibition of T-type alpha1H channel (unknown origin) by whole cell patch clamp method; how it was run: as §3
[11] = Oral bioavailability in rat at 10 mg/kg; format: ADME, organism-based; conditions: in vivo
[12] = AUClast in rat at 10 mg/kg, po; format: ADME, organism-based; design: dose 10 mg/kg, route oral, time 0 - last; conditions: in vivo
[13] = AUC (0 to infinity) in rat at 10 mg/kg, po; format: ADME, organism-based; design: dose 10 mg/kg, route oral, time infinity; conditions: in vivo
[14] = Ratio of drug level in rat brain to plasma at 10 mg/kg, po at 2 hrs; format: ADME, organism-based; conditions: brain and plasma, read-out: BPR
[15] = AUC (0 to infinity) in rat at 10 mg/kg, iv; format: ADME, organism-based; design: dose 10 mg/kg, time infinity, route intravenous; conditions: in vivo
[16] = AUClast in rat at 10 mg/kg, iv; format: ADME, organism-based; design: dose 10 mg/kg, time 0 - last, route intravenous; conditions: in vivo
[17] = Cmax in rat at 10 mg/kg, po; format: ADME, organism-based; design: dose 10 mg/kg, route oral; conditions: in vivo
[18] = Mean residence time in rat at 10 mg/kg, iv; format: ADME, organism-based; conditions: in vivo
[19] = Ratio of drug level in rat brain to plasma at 10 mg/kg, iv at 2 hrs; format: ADME, organism-based; conditions: brain and plasma, read-out: BPR
[20] = Clearance in rat at 10 mg/kg, iv; format: ADME, organism-based; conditions: in vivo
[21] = Tmax in rat at 10 mg/kg, po; format: ADME, organism-based; conditions: in vivo

T2 sequence (O43497 whole entry): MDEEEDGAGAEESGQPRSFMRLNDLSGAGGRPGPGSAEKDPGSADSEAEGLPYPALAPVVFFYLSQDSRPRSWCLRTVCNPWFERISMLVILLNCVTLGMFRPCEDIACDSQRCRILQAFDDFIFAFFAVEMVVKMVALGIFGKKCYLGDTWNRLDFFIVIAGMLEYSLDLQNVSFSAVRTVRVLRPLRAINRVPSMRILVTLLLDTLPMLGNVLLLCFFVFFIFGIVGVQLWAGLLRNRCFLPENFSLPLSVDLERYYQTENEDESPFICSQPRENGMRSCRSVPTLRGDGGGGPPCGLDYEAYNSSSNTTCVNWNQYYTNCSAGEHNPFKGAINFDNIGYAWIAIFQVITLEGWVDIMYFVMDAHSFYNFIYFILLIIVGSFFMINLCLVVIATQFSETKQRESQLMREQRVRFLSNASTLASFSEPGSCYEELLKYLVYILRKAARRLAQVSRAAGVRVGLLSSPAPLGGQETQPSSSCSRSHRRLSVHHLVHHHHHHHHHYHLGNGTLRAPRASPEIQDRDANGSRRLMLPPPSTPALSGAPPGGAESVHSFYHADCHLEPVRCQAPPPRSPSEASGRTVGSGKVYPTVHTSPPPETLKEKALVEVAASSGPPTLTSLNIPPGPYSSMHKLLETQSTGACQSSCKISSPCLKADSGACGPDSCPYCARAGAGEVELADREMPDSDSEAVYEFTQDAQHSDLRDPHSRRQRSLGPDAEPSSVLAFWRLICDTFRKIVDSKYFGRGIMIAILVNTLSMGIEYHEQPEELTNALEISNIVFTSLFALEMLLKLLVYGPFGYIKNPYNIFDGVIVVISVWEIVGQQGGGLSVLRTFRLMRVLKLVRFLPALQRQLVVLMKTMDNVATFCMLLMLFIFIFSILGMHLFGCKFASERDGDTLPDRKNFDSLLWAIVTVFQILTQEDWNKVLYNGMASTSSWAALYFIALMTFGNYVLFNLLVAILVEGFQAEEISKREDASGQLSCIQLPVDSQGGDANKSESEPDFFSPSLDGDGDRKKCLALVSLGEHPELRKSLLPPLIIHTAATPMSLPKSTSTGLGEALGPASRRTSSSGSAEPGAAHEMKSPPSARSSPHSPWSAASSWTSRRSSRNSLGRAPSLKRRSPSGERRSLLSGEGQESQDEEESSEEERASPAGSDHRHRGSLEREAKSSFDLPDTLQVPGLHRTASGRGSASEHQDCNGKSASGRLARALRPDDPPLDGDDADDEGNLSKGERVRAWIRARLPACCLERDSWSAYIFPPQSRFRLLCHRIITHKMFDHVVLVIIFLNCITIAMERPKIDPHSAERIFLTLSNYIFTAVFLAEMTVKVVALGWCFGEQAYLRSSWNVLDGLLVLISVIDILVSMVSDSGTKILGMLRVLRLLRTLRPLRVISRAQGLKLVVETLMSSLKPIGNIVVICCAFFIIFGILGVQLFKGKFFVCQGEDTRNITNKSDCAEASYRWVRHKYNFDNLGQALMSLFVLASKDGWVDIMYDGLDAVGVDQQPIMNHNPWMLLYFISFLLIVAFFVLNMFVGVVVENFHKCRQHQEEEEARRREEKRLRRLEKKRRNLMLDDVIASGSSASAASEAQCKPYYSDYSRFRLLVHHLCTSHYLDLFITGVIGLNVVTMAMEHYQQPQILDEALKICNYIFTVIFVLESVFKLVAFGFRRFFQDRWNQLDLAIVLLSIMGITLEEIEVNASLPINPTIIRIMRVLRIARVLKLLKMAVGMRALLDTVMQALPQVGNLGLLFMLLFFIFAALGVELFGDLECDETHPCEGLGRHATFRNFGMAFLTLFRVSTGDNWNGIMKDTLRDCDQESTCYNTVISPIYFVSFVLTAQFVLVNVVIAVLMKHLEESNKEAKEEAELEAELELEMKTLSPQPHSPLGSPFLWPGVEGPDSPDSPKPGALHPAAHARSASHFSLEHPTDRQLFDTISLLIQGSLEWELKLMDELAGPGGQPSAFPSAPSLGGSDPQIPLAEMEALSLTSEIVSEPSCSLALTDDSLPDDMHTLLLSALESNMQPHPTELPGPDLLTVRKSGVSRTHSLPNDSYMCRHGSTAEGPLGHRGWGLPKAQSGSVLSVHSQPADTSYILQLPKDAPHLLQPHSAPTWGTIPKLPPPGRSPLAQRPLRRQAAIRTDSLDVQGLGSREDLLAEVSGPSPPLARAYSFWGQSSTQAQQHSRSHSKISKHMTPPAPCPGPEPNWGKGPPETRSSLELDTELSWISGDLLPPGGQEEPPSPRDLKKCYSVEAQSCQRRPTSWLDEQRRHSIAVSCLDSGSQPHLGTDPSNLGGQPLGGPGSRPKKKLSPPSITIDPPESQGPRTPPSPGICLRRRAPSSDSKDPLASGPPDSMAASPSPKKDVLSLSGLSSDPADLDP
Sequence of CYP2D6 (P10635 whole entry): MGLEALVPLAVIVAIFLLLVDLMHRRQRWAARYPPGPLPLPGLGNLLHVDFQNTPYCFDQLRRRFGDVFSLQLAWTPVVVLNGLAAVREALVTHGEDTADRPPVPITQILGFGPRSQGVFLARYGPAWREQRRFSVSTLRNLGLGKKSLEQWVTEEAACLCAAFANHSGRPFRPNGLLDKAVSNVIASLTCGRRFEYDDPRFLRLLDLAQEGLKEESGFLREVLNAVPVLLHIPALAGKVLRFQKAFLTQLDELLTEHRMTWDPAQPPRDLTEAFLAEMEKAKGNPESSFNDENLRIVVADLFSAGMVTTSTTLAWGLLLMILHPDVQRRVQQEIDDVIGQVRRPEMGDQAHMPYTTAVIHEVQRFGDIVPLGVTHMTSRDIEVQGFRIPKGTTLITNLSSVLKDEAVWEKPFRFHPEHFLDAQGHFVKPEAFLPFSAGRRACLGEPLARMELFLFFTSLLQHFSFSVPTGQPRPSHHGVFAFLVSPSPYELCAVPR
Sequence of CYP2C19 (P33261 whole entry): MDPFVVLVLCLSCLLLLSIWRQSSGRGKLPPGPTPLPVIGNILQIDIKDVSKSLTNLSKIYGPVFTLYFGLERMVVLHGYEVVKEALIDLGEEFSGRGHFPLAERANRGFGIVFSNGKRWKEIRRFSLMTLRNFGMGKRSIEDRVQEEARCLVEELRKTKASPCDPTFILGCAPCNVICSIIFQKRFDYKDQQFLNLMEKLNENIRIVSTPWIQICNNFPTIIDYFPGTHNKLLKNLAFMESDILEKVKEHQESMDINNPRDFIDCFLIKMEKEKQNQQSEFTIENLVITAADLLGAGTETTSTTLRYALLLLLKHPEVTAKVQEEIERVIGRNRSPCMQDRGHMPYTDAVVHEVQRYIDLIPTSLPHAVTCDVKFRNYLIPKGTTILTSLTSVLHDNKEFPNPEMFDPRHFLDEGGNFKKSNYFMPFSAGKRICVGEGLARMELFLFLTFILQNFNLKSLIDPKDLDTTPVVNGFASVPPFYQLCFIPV
Sequence of CYP3A4 (P08684 whole entry): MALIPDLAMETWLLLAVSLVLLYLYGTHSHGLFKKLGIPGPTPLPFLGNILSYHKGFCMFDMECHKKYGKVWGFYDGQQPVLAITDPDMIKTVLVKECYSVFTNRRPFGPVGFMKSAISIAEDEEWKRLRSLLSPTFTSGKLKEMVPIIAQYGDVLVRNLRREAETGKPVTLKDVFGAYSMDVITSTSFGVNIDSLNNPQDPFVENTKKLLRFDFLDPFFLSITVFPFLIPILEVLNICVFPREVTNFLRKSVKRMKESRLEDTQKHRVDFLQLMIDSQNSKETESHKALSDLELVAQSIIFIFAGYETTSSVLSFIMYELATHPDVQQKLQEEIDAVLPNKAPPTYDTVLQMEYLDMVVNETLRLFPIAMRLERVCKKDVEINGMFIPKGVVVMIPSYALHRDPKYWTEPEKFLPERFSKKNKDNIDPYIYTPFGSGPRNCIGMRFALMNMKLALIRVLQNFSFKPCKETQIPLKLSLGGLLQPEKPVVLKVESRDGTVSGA
Sequence of CYP2C9 (P11712 whole entry): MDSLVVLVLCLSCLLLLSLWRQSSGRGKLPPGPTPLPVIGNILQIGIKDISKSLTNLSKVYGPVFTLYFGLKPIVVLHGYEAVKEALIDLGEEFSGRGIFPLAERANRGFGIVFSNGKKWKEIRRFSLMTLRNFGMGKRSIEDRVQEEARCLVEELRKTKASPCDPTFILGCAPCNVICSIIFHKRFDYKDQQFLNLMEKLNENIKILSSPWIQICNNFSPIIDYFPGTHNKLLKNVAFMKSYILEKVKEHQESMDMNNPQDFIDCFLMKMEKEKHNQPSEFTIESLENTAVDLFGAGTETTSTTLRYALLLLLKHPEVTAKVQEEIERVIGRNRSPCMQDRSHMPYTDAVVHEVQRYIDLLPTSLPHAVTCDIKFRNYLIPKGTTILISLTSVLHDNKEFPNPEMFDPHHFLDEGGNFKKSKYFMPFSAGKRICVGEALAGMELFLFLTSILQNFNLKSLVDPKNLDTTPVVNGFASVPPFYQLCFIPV

Structure (SMILES) | Activity (Rattus norvegicus [1]) | activity at 0.25 h (CYP2C9) [%] | activity at 0.25 h (CYP2C19) [%] | activity at 0.25 h (CYP2D6) [%] | IC50 [3] [µM] | activity at 0.25 h (CYP3A4) [%] | inhibition [6] [%] | inhibition [7] [%] | other results
CC(C)Cc1cc(CNC(=O)C2C3CN(CCC(C)(C)C)CC32)nn1-c1ccccc1 (stereo not given) | Active | 72.8 | 101 | 126 | 2.6 | 82.3 |  |  | fold change (FC) (Rattus norvegicus [2]): 3
CC(C)(C)CCN1CC2C(CNC(=O)c3cc(Cl)cc(Cl)c3)C2C1 (stereo not given) |  |  |  |  |  |  |  |  | IC50 [4]: 0.31 µM
CC(C)Cc1cc(CNC(=O)C2C3CN(C(=O)Cc4ccccc4)CC32)nn1-c1ccccc1 (stereo not given) |  | 24.8 | 65.5 | 83 | 20.8 | 80.4 | 89.9 | 81 | IC50 [5]: 2.73 µM; inhibition [8]: 60.6%; remaining at 0.5 h [9]: 57.8%; IC50 [10]: 2.5 µM
CN(CCCc1nc2ccccc2[nH]1)C(=O)C1C2CN(CCc3ccc(C(F)(F)F)cc3)CC21 (stereo not given) |  | 51.4 | 42.3 | 27.7 |  | 61.4 | 58.7 | 49.2 | remaining at 0.5 h [9]: 76.9%
CC(C)Cc1cc(CNC(=O)C2C3CN(Cc4ccccc4)CC32)nn1-c1ccccc1 (stereo not given) |  | 118 | 30.3 | 56.2 | 1.43 | 102 |  |  | 
CC(C)Cc1cc(CNC(=O)C2C3CN(CCc4ccc(C(F)(F)F)cc4)CC32)nn1-c1ccccc1 (stereo not given) |  |  |  |  |  |  | 64.6 | 60.5 | 
CC(C)Cc1cc(CNC(=O)C2C3CN(C(=O)c4ccccc4)CC32)nn1-c1ccccc1 (stereo not given) | inactive | 64.6 | 60.8 | 94 |  | 74.6 |  |  | bioavailability [11]: 7.6%; AUC(0-t) [12]: 273 ng·h/mL; fold change (FC) (Rattus norvegicus [2]): 2; AUC(0-inf) [13]: 294 ng·h/mL; Kp at 2 h [14]: 0.12; AUC(0-inf) [15]: 3860 ng·h/mL; AUC(0-t) [16]: 3850 ng·h/mL; Cmax [17]: 280 ng/mL; MRT [18]: 18.2 min; Kp at 2 h [19]: 0.29; clearance [20]: 43.8 mL/min/kg; Tmax [21]: 26 min
NCC1(CC(=O)O)CCCCC1 | inactive |  |  |  |  |  |  |  | 
CC(C)Cc1cc(C(=O)NCC2C3CN(CCC(C)(C)C)CC23)nn1-c1ccccc1 (stereo not given) |  | 87.1 | 84.2 | 55.9 |  | 130 |  |  | 
